This note sets out measurements from PubChem BioAssay AID504837 (Johns Hopkins Ion Channel Center, 2011).

“And” between values parts separate entries of the source, which are not always exact repeats. Equal values may be shown once. The source made the active and inactive calls.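 How the source made its calls: active means lowers KCNQ2 potassium channel current at one or more tested doses and a dose response curve can be fitted; inactive means no current drop at any dose, or no curve.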

Chain of Potassium voltage-gated channel subfamily KQT member 2 (Rattus norvegicus) (O88943 whole entry, looked up): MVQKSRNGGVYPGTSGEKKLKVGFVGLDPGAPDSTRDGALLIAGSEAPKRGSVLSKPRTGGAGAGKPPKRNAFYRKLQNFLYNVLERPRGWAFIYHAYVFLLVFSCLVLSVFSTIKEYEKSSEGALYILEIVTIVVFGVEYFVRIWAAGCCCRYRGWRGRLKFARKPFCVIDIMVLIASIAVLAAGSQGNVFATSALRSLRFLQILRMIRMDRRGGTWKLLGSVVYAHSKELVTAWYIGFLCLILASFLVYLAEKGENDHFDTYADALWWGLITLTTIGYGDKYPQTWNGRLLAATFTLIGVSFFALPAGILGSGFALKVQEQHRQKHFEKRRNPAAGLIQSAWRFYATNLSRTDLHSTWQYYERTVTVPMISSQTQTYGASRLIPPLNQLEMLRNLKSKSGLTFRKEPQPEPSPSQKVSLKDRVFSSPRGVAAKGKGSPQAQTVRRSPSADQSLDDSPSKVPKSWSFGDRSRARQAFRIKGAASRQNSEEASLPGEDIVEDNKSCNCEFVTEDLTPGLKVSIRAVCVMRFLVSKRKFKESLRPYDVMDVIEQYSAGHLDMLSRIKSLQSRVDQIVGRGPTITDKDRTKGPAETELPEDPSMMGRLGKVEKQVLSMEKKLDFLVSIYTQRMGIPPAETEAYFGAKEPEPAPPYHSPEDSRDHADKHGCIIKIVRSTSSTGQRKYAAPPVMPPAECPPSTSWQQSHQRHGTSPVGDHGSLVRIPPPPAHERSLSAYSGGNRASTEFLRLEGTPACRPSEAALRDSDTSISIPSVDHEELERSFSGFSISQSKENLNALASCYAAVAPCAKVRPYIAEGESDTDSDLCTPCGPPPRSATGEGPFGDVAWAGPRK

The first test addresses Potassium voltage-gated channel subfamily KQT member 2 (Rattus norvegicus) (UniProt O88943). Briefly: KCNQ2 channel current inhibitors, SAR follow-up, orthogonal assay for KCNQ2 inhibitor project, automated electrophysiology, CHO cells (AID 504837). The following applies: automated patch clamp current. An outline of the steps: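 Material: KCNQ2-expressing CHO cells / Doses: concentration series of test compound, several concentrations / Technique: automated amphotericin-perforated patch clamp recording / Replication: quadruplicate per concentration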
As for `Cc1ccc(OCCC(=O)NCC(c2cccs2)N2CCOCC2)cc1` (configuration not stated), the IC50 is 8980 nM.

For the molecule `CC1(C(=O)NCC(c2cccs2)N2CCOCC2)CC1(Cl)Cl` (configuration not stated), the IC50 is 9510 nM. `O=C(NCC(c1cccs1)N1CCOCC1)C1COc2ccc(Cl)cc2C1` (configuration not stated): the IC50 is 3200 nM. On the same count and under the same terms, in the case of `O=C(NCC(c1ccco1)N1CCOCC1)C(c1ccccc1)c1ccccc1` (configuration not stated) it was 1200 nM. With `O=C(NC[C@H](c1cccs1)N1CCOCC1)C12CC3CC(CC(C3)C1)C2`, the IC50 is 8480 nM. For the molecule `O=C(NCC(c1cccs1)N1CCOCC1)C12CC3CC(CC(C3)C1)C2` (configuration not stated), the IC50 is 910 nM and 440 nM. On the same count and under the same terms, in the case of `O=C(NCC(c1cccs1)N1CCOCC1)C1CCCCC1` (configuration not stated) it was 2930 nM.

As to `CC1Oc2ccccc2OC1C(=O)NCC(c1cccs1)N1CCOCC1` (configuration not stated), the half-inhibitory concentration (IC50) was 8360 nM. For `O=C(CC1CCCCC1)NCC(c1cccs1)N1CCOCC1` (configuration not stated), the IC50 was 1730 nM. Still for that read-out and setting: in the case of `O=C(NC[C@@H](c1cccs1)N1CCOCC1)C12CC3CC(CC(C3)C1)C2` it was 140 nM.

The same test, now with this note: automated patch clamp current, at 30 µM (top of the series).
As for `Cc1ccc(C(CNC(=O)C2(C)CC2(Cl)Cl)N2CCOCC2)o1` (configuration not stated), the “current change, negative = inhibition” value is “inactive”. Turning to `CCCCC1CCC(C(=O)NCC(c2ccco2)N2CCOCC2)CC1` (configuration not stated), the “current change, negative = inhibition” value was “inactive”. The same measure, in the same setting: in the case of `CC(C)(C)C1CCC(C(=O)NCC(c2cccs2)N2CCOCC2)CC1` (configuration not stated) it was “inactive”; in that of `CC(C)(C)C(=O)NCC(c1cccs1)N1CCOCC1` (configuration not stated), “inactive”. On the same count and under the same terms, in the case of `Cc1ccc(OCCC(=O)NCC(c2cccs2)N2CCOCC2)cc1` (configuration not stated) it was “inactive”; in that of `O=C(NCC(c1ccco1)N1CCOCC1)C1CC1` (configuration not stated), “inactive”. Same read-out and setting: next, `CCC(CC)C(=O)NCC(c1ccco1)N1CCOCC1` (configuration not stated): “inactive”. Take `Cc1ccc(OCC(=O)NCC(c2cccs2)N2CCOCC2)cc1` (configuration not stated): the “current change, negative = inhibition” value is “inactive”.

In the case of `CC(C)CC(=O)NCC(c1cccs1)N1CCOCC1` (configuration not stated), the “current change, negative = inhibition” value was “inactive”.

On to `CC(C)(C)c1ccc(OCCC(=O)NCC(c2cccs2)N2CCOCC2)cc1` (configuration not stated), for which the “current change, negative = inhibition” value was “inactive”. On the same count and under the same terms, in the case of `COc1ccccc1C(=O)NCC(c1cccs1)N1CCOCC1` (configuration not stated) it was “inactive”; in that of `CCCCC1CCC(C(=O)NC[C@@H](c2ccco2)N2CCOCC2)CC1` (some centres not stated), “inactive”. Same read-out and setting: in the case of `CN1CCN(C(CNC(=O)C23CC4CC(CC(C4)C2)C3)c2cccs2)CC1` (configuration not stated) it was “inactive”; in that of `Cc1ccc(C(CNC(=O)C2CCC2)N2CCOCC2)o1` (configuration not stated), “inactive”.

On to `CN1CCN(C(CNC(=O)CC(C)(C)C)c2cccs2)CC1` (configuration not stated), for which the “current change, negative = inhibition” value was “inactive”. The same measure, in the same setting: in the case of `O=C(NCC(c1ccco1)N1CCOCC1)C1CCCCC1` (configuration not stated) it was “inactive”; in that of `CC(C)C(=O)NCC(c1cccs1)N1CCOCC1` (configuration not stated), “inactive”.
